Rce1 inhib: yeast Ras-converting enzyme inhibition; Q03530; actives 0.27% (n = 290,000); yeast membranes, quenched prenylated peptide cleavage fluorescence; calls only;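 active means fall in fluorescence gain of 50% or more versus controls, with final raw signal at or below 3038400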;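 further: plate controls were neutral control wells for no effect and wells lacking membranes for full effect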
Target sequence (Q03530 whole entry, looked up): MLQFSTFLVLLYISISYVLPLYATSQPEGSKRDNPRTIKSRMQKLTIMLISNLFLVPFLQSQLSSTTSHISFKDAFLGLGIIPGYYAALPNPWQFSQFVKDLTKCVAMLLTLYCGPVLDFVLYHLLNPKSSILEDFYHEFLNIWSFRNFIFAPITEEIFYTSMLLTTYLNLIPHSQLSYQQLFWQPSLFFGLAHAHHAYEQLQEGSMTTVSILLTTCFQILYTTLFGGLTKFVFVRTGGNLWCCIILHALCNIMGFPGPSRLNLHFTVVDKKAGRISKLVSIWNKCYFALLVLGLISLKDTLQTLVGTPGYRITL
T cell HTS: modulates CD8 T cell binding to vesicles. response (vesicle binding), % at 7 µM. 2C CD8+ T cell-vesicle binding, flow cytometry; stronger effect = lower value. actives 0.068% (n = 330,000);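 active means response, share of CD8 T cells binding vesicles, and their 90th percentile fluorescence all below set limits, cut at about 80% in these data, passing the limit was not always enough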;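 further: values below 100% mean blocked vesicle binding to the CD8+ T cells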
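Read-out – percent CD8+ FL2 mean versus row control · System – murine 2C transgenic CD8+ T lymphocytes · Times – 1.5 h cell–vesicle binding at 37 °C, then 20 min icy labelling · Control set – naked vesicles low, QL9 vesicles with vehicle high · Detection – cytometric PE anti-B7-1 and Alexa647 anti-CD8 signals after 1% paraformaldehyde fixation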
Rin1-Abl PPI inh: inhibitors of human Rin1-Abl protein interaction; P00519+Q13671; TR-FRET Rin1/Abl binding, biochemical; inhibition, % at 7.35 µM; actives 0.4% (n = 360,000); in the data active means inhibition above about 5%, passing the limit was not always enough
SKN-1 block: blocks SKN-1 activity in C. elegans. inhibition, % at 21.8 µM. actives 0.49% (n = 360,000). C. elegans VP596 Pgst-4::GFP/RFP ratio, acrylamide-induced, 24 h;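 active means interference check ratio from 0.5 to 1.5 plus GFP to RFP signal ratio inhibition reaching or exceeding a fixed threshold, cut at about 30% in these data, passing the limit was not always enough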
Myeloid diff MLP: compounds promoting myeloid differentiation; actives 1% (n = 360,000); calls only at 10 µM; ER-HoxA9 myeloid progenitors, lysozyme-GFP differentiation, flow cytometry;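 active means normalized GFP-positive differentiation at or above the plate's own cutoff, the solvent-only control mean plus 3 SD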;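 further: cells exposed to compound for four days before flow analysis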
GRK2 aptamer HTS: blocks RNA aptamer binding to human GRK2; P25098; bead flow cytometry, FAM-aptamer displacement from GRK2; inhibition of aptamer binding, % at 10 µM; actives 0.59% (n = 330,000); AID 488847;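 active means inhibition of aptamer binding above 40%, roughly 3 SD of noise, on plates passing a quality check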;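 further: median bead fluorescence of bound FAM aptamer so fluorescent compounds give negative values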
Myeloid diff: promotes myeloid progenitor differentiation | shares compounds with Myeloid diff MLP | ER-HoxA9 myeloid progenitors, GFP/Mac1 double-positive flow | calls only | actives 2% (n = 2,300) | AID 651706;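 active means share of green or green-and-red cells above 9 and 9% in run 1 or 4 and 3% in run 2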
GFP autofluor: compound fluorescence in myeloid differentiation counter-screen. shares compounds with Myeloid diff MLP. ER-HoxA9 myeloid progenitors, no estrogen, GFP autofluorescence flow cytometry; vehicle wells 0%, positive control 100%. fluorescence response, % (test concentration not listed). actives 7.4% (n = 2,300);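 active means over 5% cells positive for green fluorescent reporter, or over 2% positive for both it and APC stain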;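 further: range taken on the double positive population between DMSO and positive control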
Numbers without * were called inactive; i = inactive; ? = inconclusive; / = not tested or not shown; + = active, no number. A selection: hits, their analogues and other compounds. The true share with any hit is near 2.6%.

SMILES | Rce1 inhib | T cell HTS | Rin1-Abl PPI inh | SKN-1 block | Myeloid diff MLP | GRK2 aptamer HTS | Myeloid diff | GFP autofluor
Cc1cc(C(=O)O)c(CCCN)s1 | i | 339.8 | 0.3 | -9.3 | i | 2.0 | i | 0.3
Cc1ccc(O)c(C(=O)c2cnc3c(c2)CN(C)C(=O)N3)c1 | i | 576.6 | -2.1 | 5.9 | i | 0.0 | / | /
COC(=O)c1ccccc1NC(=O)c1ccc(NC(=O)C2CCCO2)cc1 (centres undefined) | i | 342.0 | -0.7 | -0.4 | i | 0.0 | / | /
CCCCn1c2c(c(=N)c3c1CCC3)CCC2 | / | 230.4 | -0.9 | 2.9 | i | 10.0 | i | 0.0
Cc1onc(-c2ccccc2)c1C(=O)NCCN1CCOCC1 | i | 275.3 | 0.6 | 0.7 | i | 1.0 | / | /
Cc1ccc(O)c(NC(=O)c2cc(-c3ccccc3)on2)c1 | i | 153.3 | -3.3 | -2.5 | + | 5.0 | i | 0.0
C#CC[N+](CC)(CC)CC#Cc1cccc(Cl)c1 | i | 156.8 | 2.9 | -1.3 | + | 0.0 | i | 0.9
COc1ccc(C)cc1S(=O)(=O)N(C)CC(=O)N1CCN(c2ccccc2)CC1 | i | 190.6 | -3.8 | 15.9 | i | 5.0 | / | /
COc1cccc(NC(=O)C2CC(=O)N(C)C(=Nc3cccc(F)c3)S2)c1 (centres undefined) | i | 383.8 | -0.3 | -4.8 | i | 0.0 | i | 0.0
COc1ccc(-c2sc(C(=O)c3ccc(Cl)cc3Cl)cc2CC(=O)O)cc1 | i | 89.0 | -0.2 | -5.8 | + | 2.0 | i | 0.3
CCC1CCCCN1CCCNC(=O)Cn1ncc2c([nH]c3ccc(C)cc32)c1=O (centres undefined) | i | 453.3 | -1.6 | -2.2 | ? | 0.0 | / | /
COc1ccc(/C=C2\N=C(C)OC2=O)cc1OC(C)=O | i | 178.6 | 3.1 | -5.2 | i | 1.0 | / | /
COc1ccc(CC(=O)N(Cc2ccccc2)C(C)C)cc1 | i | 264.8 | 1.4 | -7.0 | i | 2.0 | / | /
O=c1oc2c3c4c(cc2c(C(F)(F)F)c1CCN1CCOCC1)CCCN4CCC3 | i | 504.1 | -5.7 | 41.7 | + | 0.0 | i | 0.3
Cc1ccc(/C=N/NC(=O)c2cc3c(s2)CCCC3)o1 | / | 491.7 | 2.0 | 6.2 | i | 2.0 | i | 0.3
COc1ccc(OC)c(-c2csc(NC(=O)Cc3cccs3)n2)c1 | i | 153.3 | -1.6 | 4.3 | + | 6.0 | i | 0.0
COc1ccc(CCN(C)CC(O)c2ccccc2)cc1OC (centres undefined) | i | 770.2 | -1.4 | 9.2 | i | 0.0 | / | /
COc1ccccc1Oc1coc2c(CN3CCOCC3)c(O)ccc2c1=O | i | 128.0 | -4.2 | 5.1 | i | 2.0 | / | /
COCCCNc1nc2cc(OC)c(OC)cc2c2nc(-c3ccccc3)nn12 | i | 231.6 | -1.7 | 13.8 | + | 0.0 | i | 0.5
CCOc1ccc2nc(N3CCC(C(=O)N4CCN(C5CCCCC5)CC4)CC3)sc2c1 | i | 225.4 | -3.4 | 13.5 | i | 0.0 | i | 0.0
COc1cc(/C=C(\C#N)C(=O)Nc2ccccc2F)ccc1OCCN1CCOCC1 | i | 398.0 | 0.0 | 9.3 | i | 2.0 | / | /
O=C(Cc1cccc(NC(=O)C2CCCN(C(=O)C3CCCCC3)C2)c1)Nc1cccc(C(=O)N2CCOCC2)c1 (centres undefined) | / | / | 1.7 | 9.8 | i | / | / | /
COC(=O)c1cc2oc3ccccc3c2n1CC(=O)N1CCCc2ccccc21 | i | 256.4 | 0.5 | 2.6 | + | 4.0 | i | 0.0
Cn1c(=O)c2ccccc2n(Cc2ccccc2F)c1=O | i | 255.1 | 1.0 | 16.0 | i | 4.0 | / | /
O=[N+]([O-])c1ccc(N2CCOCC2)cn1 | / | 173.4 | 0.7 | 13.5 | i | 0.0 | / | /
CCOC(=O)Cc1csc(NC(=O)/C=C\c2ccccc2Cl)n1 | i | 94.8 | 3.1 | 0.2 | i | 0.0 | / | /

Screening results from PubChem BioAssay.
